Measured values from ChEMBL document CHEMBL4715798, “Structure-Based Optimization of Multifunctional Agonists for Opioid and Neuropeptide FF Receptors with Potent Nontolerance Forming Analgesic Activities” (J Med Chem, 2016).
The source made the active and inactive calls. No cut-off for these calls is given here. Non-standard residues stand in square brackets, D forms with d. Residues, ends and D or L forms follow the SMILES beside them. NMeY = CN[C@@H](Cc1ccc(O)cc1)C(=O)O; NMeF = CN[C@@H](Cc1ccccc1)C(=O)O

Columns and labels:
Mu-type opioid receptor [1] = target: T1, Mu-type opioid receptor (Homo sapiens, UniProt P35372); assay: Agonist activity at mu opioid receptor (unknown origin) expressed in HEK293-A cells assessed as reduction in forskolin-induced cAMP accumulation incubated for 30 mins by competition PKA binding assay relative to Tyr-D-Ala-Gly-Phe-Gln-Pro-Gln-Arg-Phe-NH2; type: functional, cell-based; settings: filed as agonist
How it was run: (§1)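 cAMP functional read-out in transfected cells. Log EC50 ± standard error was obtained by nonlinear regression of data from at least three independent experiments run in duplicate.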

Mus musculus [2] = assay: Antinociceptive activity in mouse assessed as development of tolerance dosed repeated icv injections for 6 days by radiant heat tail-flick test; type: functional, organism-based; settings: time 6.0 day
How it was run: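 Tail-flick test in mice. Peptide was given icv once daily for 6 days at a fixed dose. Antinociceptive responses to the same dose on day 1 and day 6 were compared to judge tolerance. Values are mean ± SEM.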

Mus musculus [3] = assay: Antinociceptive activity in mouse dosed repeated icv injections for 6 days by radiant heat tail-flick test; type: functional; settings: time 6 day
How it was run: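 Mice received the same icv dose once daily for 6 days in the radiant heat tail-flick test. Tolerance was judged by comparing the antinociceptive response on day 1 with day 6. Values are mean ± SEM.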

[4] = target: T2, Neuropeptide FF receptor 1 (Homo sapiens, UniProt Q9GZQ6); assay: Agonist activity at NPFFR1 (unknown origin) expressed in HEK293-A cells assessed as reduction in forskolin-induced cAMP accumulation at 10 uM incubated for 30 mins by competition PKA binding assay relative to Tyr-D-Ala-Gly-Phe-Gln-Pro-Gln-Arg-Phe-NH2; type: functional, cell-based; how it was run: as §1
[5] = target: T3, Delta-type opioid receptor (Homo sapiens, UniProt P41143); assay: Agonist activity at delta opioid receptor (unknown origin) expressed in HEK293-A cells assessed as reduction in forskolin-induced cAMP accumulation incubated for 30 mins by competition PKA binding assay relative to Tyr-D-Ala-Gly-Phe-Gln-Pro-Gln-Arg-Phe-NH2; type: functional, cell-based; settings: filed as agonist; how it was run: as §1
[6] = target: T4, Neuropeptide FF receptor 2 (Homo sapiens, UniProt Q9Y5X5); assay: Agonist activity at NPFFR2 (unknown origin) expressed in HEK293-A cells assessed as reduction in forskolin-induced cAMP accumulation incubated for 30 mins by competition PKA binding assay relative to Tyr-D-Ala-Gly-Phe-Gln-Pro-Gln-Arg-Phe-NH2; type: functional, cell-based; how it was run: as §1
Mu-type opioid receptor [7] = target: T1, Mu-type opioid receptor; assay: Agonist activity at mu opioid receptor (unknown origin) expressed in HEK293-A cells assessed as reduction in forskolin-induced cAMP accumulation incubated for 30 mins by competition PKA binding assay; type: functional, cell-based; how it was run: as §1
[8] = target: T4, Neuropeptide FF receptor 2; assay: Agonist activity at NPFFR2 (unknown origin) expressed in HEK293-A cells assessed as reduction in forskolin-induced cAMP accumulation incubated for 30 mins by competition PKA binding assay; type: functional, cell-based; how it was run: as §1
[9] = target: T3, Delta-type opioid receptor; assay: Agonist activity at delta opioid receptor (unknown origin) expressed in HEK293-A cells assessed as reduction in forskolin-induced cAMP accumulation incubated for 30 mins by competition PKA binding assay; type: functional, cell-based; how it was run: as §1
[10] = target: Kappa-type opioid receptor (Homo sapiens, UniProt P41145); assay: Agonist activity at kappa opioid receptor (unknown origin) expressed in HEK293-A cells assessed as reduction in forskolin-induced cAMP accumulation incubated for 30 mins by competition PKA binding assay; type: functional, cell-based; how it was run: as §1
[11] = target: T2, Neuropeptide FF receptor 1; assay: Agonist activity at NPFFR1 (unknown origin) expressed in HEK293-A cells assessed as reduction in forskolin-induced cAMP accumulation incubated for 30 mins by competition PKA binding assay relative to Tyr-D-Ala-Gly-Phe-Gln-Pro-Gln-Arg-Phe-NH2; type: functional, cell-based; settings: filed as agonist; how it was run: as §1
[12] = target: T2, Neuropeptide FF receptor 1; assay: Agonist activity at NPFFR1 (unknown origin) expressed in HEK293-A cells assessed as reduction in forskolin-induced cAMP accumulation incubated for 30 mins by competition PKA binding assay; type: functional, cell-based; settings: read-out: EC50; how it was run: as §1
[13] = target: T3, Delta-type opioid receptor; assay: Agonist activity at delta opioid receptor (unknown origin) expressed in HEK293-A cells assessed as reduction in forskolin-induced cAMP accumulation at 10 uM incubated for 30 mins by competition PKA binding assay relative to Tyr-D-Ala-Gly-Phe-Gln-Pro-Gln-Arg-Phe-NH2; type: functional, cell-based; settings: filed as agonist; how it was run: as §1

Row | Compound | Emax (Mu-type opioid receptor [1]) [%] | Activity (Mus musculus [2]) | ED50 (Mus musculus [3]) [nmol] | Emax [4] [%] | Emax [5] [%] | Emax ([6]; filed as agonist) [%] | EC50 (Mu-type opioid receptor [7]; read-out: EC50) [µM] | EC50 (Mu-type opioid receptor [7]; read-out: pEC50 (converted)) [µM] | EC50 ([8]; read-out: EC50) [µM] | EC50 [9] [µM] | Emax [6] [%] | EC50 [10] [µM] | Emax [11] [%] | EC50 ([8]; read-out: pEC50 (converted)) [µM] | EC50 [12] [µM] | Emax [13] [%]
1 | C[C@@H](NC(=O)[C@@H](N)Cc1ccc(O)cc1)C(=O)NCC(=O)N[C@@H](Cc1ccccc1)C(=O)N[C@H](C)C(=O)N1CCC[C@H]1C(=O)N[C@@H](CCC(N)=O)C(=O)N[C@@H](CCCNC(=N)N)C(=O)N[C@@H](Cc1ccccc1)C(N)=O (H-Y[dA]GF[dA]PQRF-NH2) | 85.6 | Active | 0.3361 | 15.1 | 85.3 | 45.9 | 0.249 | 0.245 | 5.01 | 0.81 | – | – | – | – | – | –
2 | CC(C)C[C@@H](NC(=O)[C@H](Cc1ccccc1)NC(=O)CNC(=O)[C@@H](C)NC(=O)[C@@H](N)Cc1ccc(O)cc1)C(=O)N1CCC[C@H]1C(=O)N[C@@H](CCC(N)=O)C(=O)N[C@@H](CCCNC(=N)N)C(=O)N[C@@H](Cc1ccccc1)C(N)=O (H-Y[dA]GF[dL]PQRF-NH2) | 86.3 | Active | 0.4367 | 30.7 | 86.4 | – | 0.583 | – | 0.651 | 0.0569 | 37.2 | – | – | – | – | –
3 | N=C(N)NCCC[C@H](NC(=O)[C@H](CCC(N)=O)NC(=O)[C@@H]1CCCN1C(=O)[C@H](CCC(N)=O)NC(=O)[C@H](Cc1ccccc1)NC(=O)CNC(=O)[C@@H](CO)NC(=O)[C@@H](N)Cc1ccc(O)cc1)C(=O)N[C@@H](Cc1ccccc1)C(N)=O | 97.1 | inactive | 0.6062 | – | 84.9 | 63 | 0.563 | – | 0.254 | 0.118 | – | 1.47 | 82.3 | 0.245 | 3.2 | –
4 | CSCC[C@@H](NC(=O)[C@@H](N)Cc1ccc(O)cc1)C(=O)NCC(=O)N[C@@H](Cc1ccccc1)C(=O)N[C@@H](CCC(N)=O)C(=O)N1CCC[C@H]1C(=O)N[C@@H](CCC(N)=O)C(=O)N[C@@H](CCCNC(=N)N)C(=O)N[C@@H](Cc1ccccc1)C(N)=O | 89.4 | inactive | 0.0314 | – | 84.7 | 57.9 | 0.424 | – | 0.0413 | 0.114 | – | 1.26 | 73.5 | – | 0.661 | –
5 | C[C@@H](NC(=O)[C@@H](N)Cc1ccc(O)cc1)C(=O)NCC(=O)N(C)[C@@H](Cc1ccccc1)C(=O)N[C@@H](CCC(N)=O)C(=O)N1CCC[C@H]1C(=O)N[C@@H](CCC(N)=O)C(=O)N[C@@H](CCCNC(=N)N)C(=O)N[C@@H](Cc1ccccc1)C(N)=O (H-Y[dA]G[NMeF]QPQRF-NH2) | 91.6 | Active | 0.3862 | – | 84.9 | 54.5 | 0.0201 | – | 0.272 | 0.157 | – | 0.031 | 67.7 | – | 0.289 | –
6 | CN[C@@H](Cc1ccc(O)cc1)C(=O)N[C@H](C)C(=O)NCC(=O)N[C@@H](Cc1ccccc1)C(=O)N[C@@H](CCC(N)=O)C(=O)N1CCC[C@H]1C(=O)N[C@@H](CCC(N)=O)C(=O)N[C@@H](CCCNC(=N)N)C(=O)N[C@@H](Cc1ccccc1)C(N)=O (H-[NMeY][dA]GFQPQRF-NH2) | 86.7 | Active | 1.298 | – | – | 49.5 | 0.196 | – | 0.132 | – | – | 2.59 | 72.4 | – | 0.928 | 70
